Where two headings read alike, the source gives them in different places.
Legend:
Xenopus laevis tadpoles = assay: Hypnotic activity Xenopus laevis tadpole bioassay; assay type: in vivo; conditions: for EC50: Xenopus laevis
In short: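 Albino tadpoles at stages 45–47, 10 per dish, kept at 21–22 °C. They were exposed for 30 min to graded concentrations of test compound, with or without 10 μM atipamezole, in E3 artificial pond water containing <0.01% (v/v) DMSO. Loss of spontaneous movement was scored. Animals were then moved to fresh pond water and watched for toxicity. Each concentration was run in triplicate and reported as mean ± SEM.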

albumin = conditions: cited from earlier work
[1] = molecular target: human serum albumin (hSA) (Homo sapiens, UniProt P02768); assay: Isothermal titration calorimetry with human serum albumin; assay type: binding
In short: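 The calorimeter cell held 20 μM human serum albumin in PBS (150 mM NaCl, 20 mM sodium phosphate, pH 7.4), with ddH2O in the reference cell. The titrant was 0.22 mM test compound, made as a filtered saturated PBS solution with concentration checked by UV absorbance. Injections were spaced 300 s apart at 30 °C. Data were corrected for heats of dilution and fitted to a single set of independent sites. Ka from triplicate runs was averaged.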

recombinant human α2A -R = molecular target: T1, recombinant human α2A -R (Homo sapiens, UniProt P08913); assay: [3H]clonidine radioligand competitive binding assay; conditions: Kd with the Cheng–Prusoff correction, 15 nM [3H]-clonidine
T1 sequence (P08913 1-465): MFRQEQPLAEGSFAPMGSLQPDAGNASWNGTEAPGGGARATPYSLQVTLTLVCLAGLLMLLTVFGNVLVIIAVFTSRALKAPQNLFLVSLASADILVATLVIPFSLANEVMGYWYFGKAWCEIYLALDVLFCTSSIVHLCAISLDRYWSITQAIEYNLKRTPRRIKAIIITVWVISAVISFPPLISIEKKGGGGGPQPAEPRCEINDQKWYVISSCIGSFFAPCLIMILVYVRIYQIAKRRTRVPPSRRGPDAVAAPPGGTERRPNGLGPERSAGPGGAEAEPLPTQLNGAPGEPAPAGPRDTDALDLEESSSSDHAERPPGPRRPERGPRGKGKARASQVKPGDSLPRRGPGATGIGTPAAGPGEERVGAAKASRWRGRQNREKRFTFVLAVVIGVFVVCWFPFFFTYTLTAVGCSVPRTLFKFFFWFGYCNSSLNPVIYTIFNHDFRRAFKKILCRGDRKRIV

[2] = molecular target: T2, human α2A adrenergic receptor (Homo sapiens, UniProt P08913); assay: [35S]GTPγS binding assay; assay type: biochemical; conditions: 1 μM RX 821002 (selective α2 antagonist)
T2 sequence (P08913 1-465): T1 sequence (P08913 1-465)

[3] = 0.5 h, read-out: hypnotic EC50 (loss of spontaneous movement)

Sequence of human serum albumin (hSA) (P02768 25-609): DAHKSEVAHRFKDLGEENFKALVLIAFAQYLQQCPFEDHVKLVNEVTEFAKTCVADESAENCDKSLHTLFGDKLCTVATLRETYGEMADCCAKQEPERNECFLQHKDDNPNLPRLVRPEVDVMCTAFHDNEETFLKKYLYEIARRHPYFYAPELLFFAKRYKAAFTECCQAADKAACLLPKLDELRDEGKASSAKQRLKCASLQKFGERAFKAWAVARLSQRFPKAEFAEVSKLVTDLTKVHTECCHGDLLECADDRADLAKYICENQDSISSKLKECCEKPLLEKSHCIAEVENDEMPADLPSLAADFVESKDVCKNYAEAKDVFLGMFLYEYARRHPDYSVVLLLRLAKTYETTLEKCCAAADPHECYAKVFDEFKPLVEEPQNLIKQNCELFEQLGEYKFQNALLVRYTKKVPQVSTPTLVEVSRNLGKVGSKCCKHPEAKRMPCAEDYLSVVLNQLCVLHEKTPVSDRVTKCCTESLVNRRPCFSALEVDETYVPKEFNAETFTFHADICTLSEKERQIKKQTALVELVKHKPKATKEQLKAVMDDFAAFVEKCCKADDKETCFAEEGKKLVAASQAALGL

Compound | EC50 (Xenopus laevis tadpoles; [3]) [nM] | EC50 (Xenopus laevis tadpoles; read-out: behavioral EC50 in Xenopus tadpoles) [nM] | fraction bound to albumin in plasma (albumin) [%] | Kd [1] [nM] | Kd (recombinant human α2A -R; with UV exposure (350 nm light, 30 min)) [nM] | Kd (recombinant human α2A -R; without UV) [nM] | α2A-R activity in the presence of RX 821,002 [2] | toxicity in Xenopus tadpoles (Xenopus laevis tadpoles; observed after transfer to fresh pond water)
Cc1cccc([C@H](C)c2cnc[nH]2)c1C [dexmedetomidine, reference compound] | 860 | 800 | > 90 |  |  |  |  | 
CC(c1cccc(C2(C(F)(F)F)N=N2)c1)c1cnc[nH]1 (stereo not drawn) [azi-medetomidine, 5-(1-(3-(3-(trifluoromethyl)-3H-diazirine-3-yl)phenyl)ethyl)-1H-imidazole] | 4650 |  |  | 29000 | 3.68 | 2.1 | eliminated all α2A -R activity | did not display any frank toxicity

— publication PMC6889220 (ACS chemical neuroscience, 2019)
